Measurements: ChEMBL document CHEMBL4765449, “Synthesis, biological evaluation and toxicity of novel tetrandrine analogues” (Eur J Med Chem, 2020)
Activity calls are given as the source filed them. The rule behind the calls is not given here.

Experiments:
[1] = system: HepG2; assay: Cytotoxicity against human HepG2 cells overexpressing EGFP-CYP3A4 assessed as reduction in cell viability at 15 uM measured after 24 hrs by propidium iodide staining based flow cytometry; assay type: functional
Method in brief: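 HepG2 stably transfected (G418 0.5 mg/mL, four weeks; plasmid confirmed by PCR) with pcDNA3-CYP3A4-EGFP or empty vector, 0.1 × 10^6 per well, adhered overnight; 15 μM compound 24 h. Propidium iodide staining and flow cytometry; specific cell death relative to control. Three independent experiments.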

[2] = system: HepG2; assay: Induction of mitochondrial membrane disruption in human HepG2 cells at 5 uM measured after 24 hrs by JC-1 dye based flow cytometric analysis; assay type: functional, cell-based
Method in brief: (§1)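 Cells (HepG2 adhered overnight; VCR-R CEM seeded 4 h before) treated with DMSO or 5 μM for 24 h; JC-1 (1 μg/mL) 1 h before harvest, PBS wash, flow cytometry; green shift read as loss of ΔΨm. CCCP (100 μM, 1 h) positive control; elacridar (5 μM) present for CEM staining.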

[3] = system: HepG2; assay: Induction of apoptosis in human HepG2 cells assessed as increase in PARP cleavage at 5 uM measured after 24 hrs by Western blot analysis; assay type: functional, cell-based
Method in brief: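 HepG2, 0.5 × 10^6 per well, adhered overnight, then DMSO or 5 μM compound; RIPA lysates immunoblotted by SDS-PAGE/PVDF with chemiluminescent detection.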

[4] = system: CCRF-CEM; assay: Effect on Bcl-XL expression in vincristine-resistant human CEM cells at 5 uM measured after 24 hrs by Western blot analysis; assay type: functional, cell-based
Method in brief: (§2)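 VCR-R CEM cells, 2 × 10^6 per well, seeded 4 h before 5 μM compound or DMSO for 24 h; RIPA lysis, SDS-PAGE, PVDF blotting, chemiluminescence. Probed for p-Akt (Ser473), total Akt, PARP, Bcl-xL, Mcl-1; stain-free total protein as loading control.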

[5] = system: CEM; assay: Effect on AKT phosphorylation at Ser473 residue in vincristine-resistant human CEM cells at 5 uM measured after 24 hrs by Western blot analysis; assay type: cell-based; method in brief: as §2
[6] = system: CCRF-CEM; assay: Effect on MCL1 expression in vincristine-resistant human CEM cells at 5 uM measured after 24 hrs by Western blot analysis; assay type: functional, cell-based; method in brief: as §2
[7] = system: CCRF-CEM; assay: Effect on P-gp expression in vincristine-resistant human CEM cells at 1 uM measured after 1.5 hrs by immunostaining based flow cytometry; assay type: functional, cell-based
Method in brief: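 VCR-R CEM, 2 × 10^4 cells, 1 μM compound 1.5 h at 37 °C; washed in ice-cold 1% BSA/PBS, stained 30 min at 4 °C in dark with FITC anti-human P-gp, isotype control for background; flow cytometry, gMFI normalized to DMSO. Three independent experiments.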

[8] = system: CEM; assay: Inhibition of P-gp in vincristine-resistant human CEM cells at 0.1 to 1 uM using calcein-AM as substrate preincubated for 30 mins followed by compound washout and subsequent substrate addition measured after 60 mins by flow cytometric analysis; assay type: cell-based; settings: dose 0.1-1 µM
[9] = system: CEM; assay: Inhibition of P-gp in vincristine-resistant human CEM cells assessed as potentiation of vincristine-induced apoptosis 1 uM measured after 48 hrs by propidium iodide staining based flow cytometry; assay type: cell-based
Method in brief: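 VCR-R CEM, 0.125 × 10^6 per well, rested 4 h, then incubated 48 h with increasing vincristine with or without 1 μM compound; apoptosis by propidium iodide staining and flow cytometry. Three independent experiments.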

[10] = system: CCRF-CEM; assay: Induction of apoptosis in vincristine-resistant human CEM cells assessed as increase in PARP cleavage at 5 uM measured after 24 hrs by Western blot analysis; assay type: functional, cell-based; method in brief: as §2
[11] = system: CCRF-CEM; assay: Induction of mitochondrial membrane disruption in vincristine-resistant human CEM cells at 5 uM measured after 24 hrs by JC-1 dye based flow cytometric analysis; assay type: functional, cell-based; method in brief: as §1
[12] = system: HepaRG; assay: Cytotoxicity against human HepaRG cells overexpressing EGFP-CYP3A4 assessed as reduction in cell viability at 10 uM measured after 24 hrs by propidium iodide staining based flow cytometry; assay type: ADME
Method in brief: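 HepaRG cells, differentiated, transiently transfected with pcDNA3-CYP3A4-EGFP or empty vector 16 h before stimulation; 10 μM compound for 24 h. Propidium iodide (5 μg/mL in PBS) staining, flow cytometry without FSC/SSC gating; specific cell death = % dead (treated) − % dead (control). Three independent experiments.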

[13] = system: HepaRG; assay: Cytotoxicity against human HepaRG cells assessed as reduction in cell viability at 10 uM measured after 24 hrs by Celltiter-blue cell viability assay; assay type: cell-based
Method in brief: (§3)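 Differentiated HepaRG cells (Maintenance/Metabolism medium) exposed 24 h to 10 or 20 μM compound; viability by CellTiter-Blue, normalized to vehicle control. Means ± SEM of three independent experiments.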

[14] = system: HepaRG; assay: Cytotoxicity against human HepaRG cells assessed as reduction in cell viability at 20 uM measured after 24 hrs by Celltiter-blue cell viability assay; assay type: cell-based; method in brief: as §3
[15] = system: HUVEC; assay: Cytotoxicity against HUVEC assessed as reduction in cell viability at 1 to 10 uM measured after 24 hrs by Celltiter-blue cell viability assay; assay type: cell-based; settings: human, dose 1-10 µM
Method in brief: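 HUVECs seeded, adhered overnight, exposed 24 h to 1, 5 and 10 μM; CellTiter-Blue viability normalized to vehicle control; three independent experiments.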

[16] = Cytotoxicity against human PBMC assessed as reduction in cell viability at 1 to 10 uM measured after 48 hrs by propidium iodide staining based flow cytometry

COc1cc2c(cc1OC)[C@@H](Cc1ccc(Oc3cc(C[C@@H]4c5cc(OC)c(OC)cc5CCN4C)ccc3O)cc1)N(C)CC2
Activity [1]: Active

COc1cc2c3cc1Oc1c(OC)c(OC)cc4c1[C@@H](Cc1ccc(O)c(c1)Oc1ccc(cc1)C[C@@H]3N(C)CC2)N(C)CC4
Activity [1]: Active

COc1cc2c3cc1Oc1c(OC)c(OC)cc4c1C(Cc1ccc(Cl)c(c1)Oc1ccc(cc1)CC3N(C)CC2)N(C)CC4 (mixture of isomers)
Activity [2]: inactive
Activity [3]: inactive
Activity [4]: inactive
Activity [5]: inactive
Activity [6]: inactive
Activity [7]: inactive
inhibition [8]: Active
Activity [1]: Active
inhibition [9]: Active
Activity [10]: Active
Activity [11]: Active

COc1cc2c3cc1Oc1c(OC)c(OC)cc4c1C(Cc1ccc(Cl)c(c1)Oc1ccc(cc1)CC3N(C)CC2)N(C)CC4 (racemic) [listing 1 of 2 here]
Activity [12]: Toxic

COc1cc2c3cc1Oc1c(OC)c(OC)cc4c1C(CCCCOc1ccc(cc1)CC3N(C)CC2)N(C)CC4 (racemic) [listing 1 of 2 here]
Activity [12]: Toxic

COc1cc2c3cc1Oc1c(OC)c(OC)cc4c1C(CCCCOc1ccc(cc1)CC3N(C)CC2)N(C)CC4 (racemic) [listing 2 of 2 here]
Activity [2]: inactive
Activity [3]: inactive
Activity [4]: inactive
Activity [5]: inactive
Activity [6]: inactive
Activity [7]: inactive
inhibition [8]: inactive
Activity [1]: Active
inhibition [9]: inactive
Activity [11]: inactive

COc1cc2c3cc1Oc1c(OC)c(OC)cc4c1C(Cc1ccc(Cl)c(c1)Oc1ccc(cc1)CC3N(C)CC2)N(C)CC4 (racemic) [listing 2 of 2 here]
Activity [2]: inactive
Activity [3]: inactive
Activity [4]: inactive
Activity [5]: inactive
Activity [6]: inactive
Activity [7]: inactive
inhibition [8]: Active
Activity [1]: Active
inhibition [9]: Active
Activity [11]: inactive

COc1cc2c3cc1Oc1c(OC)c(OC)cc4c1C(Cc1cccc(c1)Oc1ccc(cc1)CC3N(C)CC2)N(C)CC4 (racemic; form 1) [listing 1 of 2 here]
Activity [13]: Toxic

COc1cc2c3cc1Oc1c(OC)c(OC)cc4c1C(Cc1ccc(OC(F)(F)F)c(c1)Oc1ccc(cc1)CC3N(C)CC2)N(C)CC4 (racemic; form 1) [listing 1 of 2 here]
Activity [13]: Toxic
Activity [14]: Toxic
Activity [15]: Toxic
Activity [16]: Toxic

COc1cc2c3cc1Oc1c(OC)c(OC)cc4c1C(Cc1cc(cs1)Oc1ccc(cc1)CC3N(C)CC2)N(C)CC4 (racemic; form 1)
Activity [15]: Toxic
Activity [16]: Toxic

COc1cc2c3cc1Oc1c(OC)c(OC)cc4c1C(Cc1ccc(OC(F)(F)F)c(c1)Oc1ccc(cc1)CC3N(C)CC2)N(C)CC4 (racemic; form 1) [listing 2 of 2 here]
Activity [2]: inactive
Activity [3]: inactive
Activity [4]: inactive
Activity [5]: inactive
Activity [6]: inactive
Activity [7]: inactive
inhibition [8]: Active
Activity [1]: Active
inhibition [9]: Active
Activity [10]: Active
Activity [11]: Active

COc1cc2c3cc1Oc1c(OC)c(OC)cc4c1C(Cc1cccc(c1)Oc1ccc(cc1)CC3N(C)CC2)N(C)CC4 (racemic; form 1) [listing 2 of 2 here]
Activity [2]: inactive
Activity [3]: inactive
Activity [4]: inactive
Activity [5]: inactive
Activity [6]: inactive
Activity [7]: inactive
inhibition [8]: Active
Activity [1]: Active
inhibition [9]: Active
Activity [10]: Active
Activity [11]: inactive

COc1cc2c3cc1Oc1c(OC)c(OC)cc4c1C(Cc1cccc(c1)Oc1ccc(cc1)CC3N(C)CC2)N(C)CC4 (racemic; form 2) [listing 1 of 2 here]
Activity [14]: Toxic
Activity [12]: Toxic

COc1cc2c3cc1Oc1c(OC)c(OC)cc4c1C(Cc1ccc(OC(F)(F)F)c(c1)Oc1ccc(cc1)CC3N(C)CC2)N(C)CC4 (racemic; form 2)
Activity [12]: Toxic

COc1cc2c3cc1Oc1c(OC)c(OC)cc4c1C(Cc1cc(cs1)Oc1ccc(cc1)CC3N(C)CC2)N(C)CC4 (racemic; form 2) [listing 1 of 2 here]
Activity [13]: Toxic
Activity [14]: Toxic
Activity [12]: Toxic

COc1cc2c3cc1Oc1c(OC)c(OC)cc4c1C(Cc1cc(cs1)Oc1ccc(cc1)CC3N(C)CC2)N(C)CC4 (racemic; form 2) [listing 2 of 2 here]
Activity [2]: inactive
Activity [3]: inactive
Activity [4]: inactive
Activity [5]: inactive
Activity [6]: inactive
Activity [7]: inactive
inhibition [8]: Active
Activity [1]: Active
inhibition [9]: Active
Activity [11]: inactive

COc1cc2c3cc1Oc1c(OC)c(OC)cc4c1C(Cc1cccc(c1)Oc1ccc(cc1)CC3N(C)CC2)N(C)CC4 (racemic; form 2) [listing 2 of 2 here]
Activity [2]: inactive
Activity [3]: inactive
Activity [4]: inactive
Activity [5]: inactive
Activity [6]: inactive
Activity [7]: inactive
inhibition [8]: Active
Activity [1]: Active
inhibition [9]: Active
Activity [11]: Active

COc1cc2c3cc1Oc1c(OC)c(OC)cc4c1C(CCCCOc1ccc(cc1)CC3N(C)CC2)N(C)CC4 (single isomer, unassigned; diastereomer 2) [listing 1 of 2 here]
Activity [13]: Toxic
Activity [14]: Toxic

COc1cc2c3cc1Oc1c(OC)c(OC)cc4c1C(CCCCOc1ccc(cc1)CC3N(C)CC2)N(C)CC4 (single isomer, unassigned; diastereomer 2) [listing 2 of 2 here]
Activity [2]: inactive
Activity [3]: inactive
Activity [4]: inactive
Activity [5]: inactive
Activity [6]: inactive
Activity [7]: inactive
inhibition [8]: inactive
Activity [1]: Active
inhibition [9]: inactive
Activity [11]: inactive

COc1ccc2cc1Oc1ccc(cc1)C[C@H]1c3cc(c(OC)cc3CCN1C)Oc1c(OC)c(OC)cc3c1[C@H](C2)N(C)CC3 [FANCHININ]
Activity [13]: Toxic
Activity [2]: inactive
Activity [3]: inactive
Activity [14]: Toxic
Activity [4]: inactive
Activity [5]: inactive
Activity [15]: Toxic
Activity [12]: Toxic
Activity [6]: inactive
Activity [7]: inactive
inhibition [8]: Active
Activity [1]: Active
inhibition [9]: Active
Activity [16]: Toxic
Activity [11]: inactive
